How the values were obtained:
[1] = species: Rattus norvegicus; test: Concentration of compound in plasma required to double the activated partial thromboplastin time in rat measured as 2(APTT) value; assay type: functional, cell-free
Outline: (§1)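 2 × APTT is the inhibitor concentration in plasma required to double the activated partial thromboplastin time.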

[2] = target: Prothrombin (Homo sapiens, UniProt P00734); test: Binding affinity was evaluated on serine protease thrombin.
[3] = species: Homo sapiens; test: Concentration of compound in plasma required to double the activated partial thromboplastin time in human measured as 2(APTT) value; assay type: functional, cell-free; outline: as §1
[4] = target: T1, Serine protease 1 (Homo sapiens, UniProt P07477); test: Binding affinity was evaluated on serine protease trypsin.
[5] = Partition coefficient (logP); assay type: physicochemical; conditions: octanol/water
Outline: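 Log P determined experimentally by standard octanol/water partitioning.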

[6] = species: Rattus norvegicus; test: The final concentration in plasma of rat carotid artery FeCl3 induced thrombosis model; assay type: ADME, organism-based
Outline: (§2)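 Rat carotid artery FeCl₃-induced thrombosis model. Compound in saline vehicle infused iv at 10 μg/kg/min for 120 min before the FeCl₃ insult. Plasma drug concentration measured. Saline vehicle controls run alongside.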

[7] = target: Plasma kallikrein (Homo sapiens, UniProt P03952); test: Binding affinity was evaluated on serine protease plasma kallikrein.; assay type: cell-free
[8] = target: T2, Chymotrypsinogen A (Bos taurus, UniProt P00766); test: Binding affinity was evaluated on serine protease Chymotrypsinogen; assay type: single protein
[9] = target: Plasminogen (Homo sapiens, UniProt P00747); test: Binding affinity was evaluated on serine protease plasmin.
[10] = species: Rattus norvegicus; test: (§3) % Free drug present in rat plasma.; assay type: ADME, organism-based
[11] = target: Tissue-type plasminogen activator (Homo sapiens, UniProt P00750); test: Binding affinity was evaluated on serine protease TPA.
[12] = species: Homo sapiens; test: % Free drug present in human plasma.; assay type: ADME, organism-based
[13] = Oral bioavailability in rats when dosed in a suspension of 1% methocel; assay type: ADME, organism-based; conditions: rat, in vivo
Outline: (§4)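 Fasted animals (24 h without food). Oral dose by gavage as a 1% methocel suspension. Intravenous dose given by indwelling jugular vein cannula in rat and by peripheral venipuncture in dog and cynomolgus monkey, in saline or 20% PEG 200. iv/po doses in mg/kg: rat 2/10, 5/20 or 5/12; dog 2/5 or 1/5; monkey 1/5. F (%) is the mean of at least three determinations.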

[14] = species: Rattus norvegicus; test: as §3; assay type: functional
[15] = Oral bioavailability in rat when dosed in a suspension of 1% methocel; assay type: ADME, organism-based; conditions: in vivo; outline: as §4
[16] = Oral bioavailability in cynomolgus monkey (dosed in a suspension of 1% methocel); assay type: ADME, organism-based, Macaca fascicularis; conditions: in vivo; outline: as §4
[17] = Oral bioavailability in cynomolgus monkey (dose 5 mg/kg); assay type: ADME, organism-based, Macaca fascicularis; conditions: in vivo; outline: as §4
[18] = Oral bioavailability in dog (dosed in a suspension of 1% methocel); assay type: ADME, organism-based, Canis lupus familiaris; conditions: in vivo; outline: as §4
[19] = target: T1, Serine protease 1; test: Selectivity was evaluated as the binding affinity between thrombin versus trypsin.
[20] = target: T2, Chymotrypsinogen A; test: Selectivity was evaluated as the binding affinity between thrombin versus Chymotrypsinogen
[21] = The 2(APTT) value is defined as the concentration of compound in plasma required to double the activated partial thromboplastin time in human; assay type: functional; outline: as §1
[22] = The concentration in plasma; assay type: ADME, cell-free; outline: as §2

Plasma kallikrein, sequence (P03952 20-390 limits assumed): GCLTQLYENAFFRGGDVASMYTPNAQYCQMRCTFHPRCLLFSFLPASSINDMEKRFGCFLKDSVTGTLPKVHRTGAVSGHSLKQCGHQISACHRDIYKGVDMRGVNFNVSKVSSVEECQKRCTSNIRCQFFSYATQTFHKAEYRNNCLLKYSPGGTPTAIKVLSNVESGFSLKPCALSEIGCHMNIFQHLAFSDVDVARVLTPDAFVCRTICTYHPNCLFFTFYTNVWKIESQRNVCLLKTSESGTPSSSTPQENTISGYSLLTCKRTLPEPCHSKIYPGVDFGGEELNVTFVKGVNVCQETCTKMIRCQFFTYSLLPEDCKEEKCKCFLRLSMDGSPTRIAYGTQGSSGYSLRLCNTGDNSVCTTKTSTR
Plasma kallikrein, sequence (P03952 391-638 limits assumed): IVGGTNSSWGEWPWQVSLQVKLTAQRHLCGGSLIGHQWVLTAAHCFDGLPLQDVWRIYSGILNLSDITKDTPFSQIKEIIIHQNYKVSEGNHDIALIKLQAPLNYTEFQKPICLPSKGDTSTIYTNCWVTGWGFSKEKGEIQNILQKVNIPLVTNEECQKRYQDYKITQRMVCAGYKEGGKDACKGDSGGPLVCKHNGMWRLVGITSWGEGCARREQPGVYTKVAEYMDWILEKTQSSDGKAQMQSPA
Plasminogen, sequence (P00747 97-580 limits assumed): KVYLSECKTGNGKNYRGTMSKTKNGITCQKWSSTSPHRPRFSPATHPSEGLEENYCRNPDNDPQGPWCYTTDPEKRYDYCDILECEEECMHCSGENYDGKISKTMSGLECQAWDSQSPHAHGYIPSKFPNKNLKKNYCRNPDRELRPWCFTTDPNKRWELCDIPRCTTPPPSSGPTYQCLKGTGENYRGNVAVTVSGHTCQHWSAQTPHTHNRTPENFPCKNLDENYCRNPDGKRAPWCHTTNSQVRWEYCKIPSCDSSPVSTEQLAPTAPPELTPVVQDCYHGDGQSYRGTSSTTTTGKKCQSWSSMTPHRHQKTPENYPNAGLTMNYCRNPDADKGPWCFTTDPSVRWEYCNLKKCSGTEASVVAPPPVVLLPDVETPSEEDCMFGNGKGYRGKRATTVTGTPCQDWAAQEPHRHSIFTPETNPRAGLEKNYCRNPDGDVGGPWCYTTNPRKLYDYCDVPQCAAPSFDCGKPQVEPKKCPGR
Plasminogen, sequence (P00747 581-810 limits assumed): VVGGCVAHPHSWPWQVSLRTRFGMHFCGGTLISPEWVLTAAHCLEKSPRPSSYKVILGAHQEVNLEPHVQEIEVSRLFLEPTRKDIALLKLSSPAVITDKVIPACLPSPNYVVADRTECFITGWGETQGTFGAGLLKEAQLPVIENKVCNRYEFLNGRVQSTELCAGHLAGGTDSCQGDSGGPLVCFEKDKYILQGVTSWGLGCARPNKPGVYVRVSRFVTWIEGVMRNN
Tissue-type plasminogen activator, sequence (P00750 whole entry): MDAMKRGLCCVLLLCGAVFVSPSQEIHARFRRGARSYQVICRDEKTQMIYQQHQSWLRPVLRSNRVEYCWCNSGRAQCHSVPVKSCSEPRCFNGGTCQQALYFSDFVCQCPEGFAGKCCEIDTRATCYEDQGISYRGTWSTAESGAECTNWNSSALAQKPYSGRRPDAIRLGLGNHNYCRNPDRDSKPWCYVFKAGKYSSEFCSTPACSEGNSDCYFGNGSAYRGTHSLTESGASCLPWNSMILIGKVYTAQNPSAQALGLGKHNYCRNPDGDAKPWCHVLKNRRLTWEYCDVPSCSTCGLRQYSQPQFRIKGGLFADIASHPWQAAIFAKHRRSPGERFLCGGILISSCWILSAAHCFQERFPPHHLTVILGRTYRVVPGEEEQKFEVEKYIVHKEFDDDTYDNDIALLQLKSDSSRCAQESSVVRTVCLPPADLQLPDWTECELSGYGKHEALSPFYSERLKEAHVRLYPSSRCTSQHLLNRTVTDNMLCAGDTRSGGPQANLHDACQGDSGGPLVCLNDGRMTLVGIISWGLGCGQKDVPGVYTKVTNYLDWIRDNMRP
T1 sequence (P07477 whole entry): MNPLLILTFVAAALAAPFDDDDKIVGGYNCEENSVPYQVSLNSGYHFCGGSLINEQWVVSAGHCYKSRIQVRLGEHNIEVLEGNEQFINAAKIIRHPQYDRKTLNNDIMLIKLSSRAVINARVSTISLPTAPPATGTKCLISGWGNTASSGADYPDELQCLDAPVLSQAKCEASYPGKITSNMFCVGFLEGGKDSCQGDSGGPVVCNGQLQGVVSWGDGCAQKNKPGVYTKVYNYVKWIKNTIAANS

Structure (SMILES) | Ki [2] [µM] | Concentration [1] [µM] | Concentration [3] [µM] | Ki [4] [µM] | logP [5] | concentration [6] [nM] | Ki [7] [µM] | Ki [8] [µM] | Ki [9] [µM] | Ki [11] [µM] | Free [12] [%] | bioavailability [15] [%] | further results
NC(=O)COc1ccc(Cl)cc1CNC(=O)[C@@H]1CCCN1C(=O)[C@H](N)C1CCCCC1 | 0.0005 | 0.31 | 0.25 | 9 | 1.96 | 726 | 816 | 131 | 152 | 11 | 26 |  | Free [10]: 7%
N[C@@H](C(=O)N1CCC[C@H]1C(=O)NCc1cc(Cl)ccc1OCC(=O)NC1CC1)C1CCCCC1 |  | 0.42 | 0.35 | 18 | 2.04 |  | 79 | 67 | 113 | 36 | 12 | 20 | Free [14]: 11%; bioavailability [16]: 34%; bioavailability [17]: 34%
N[C@@H](C(=O)N1CCC[C@H]1C(=O)NCc1cc(Cl)ccc1Cl)C1CCCCC1 | 0.005 |  | 0.95 | 29 | 2.63 | 329 | 586 | 49 | 691 | 19 | 4 | 23 | Free [10]: 9%
NC(C(=O)N1CCC[C@H]1C(=O)NCc1cc(Cl)ccc1Cl)C(c1ccccc1)c1ccccc1 (stereo partly specified) |  |  |  |  | > 3.1 |  |  |  |  |  |  |  | bioavailability [18]: 45%; Ki [19]: 7 µM; Ki [20]: > 50 µM
CC1CNc2c(cccc2S(=O)(=O)N[C@@H](CCCNC(=N)N)C(=O)N2CCC(C)C[C@@H]2C(=O)O)C1 (single isomer, unassigned) [ARGATROBAN] |  |  |  |  |  |  |  |  |  |  |  |  | 2*APTT [21]: 0.28 µM
CCNC(=O)COc1ccc(Cl)cc1CNC(=O)[C@@H]1CCCN1C(=O)[C@H](N)C1CCCCC1 |  | 0.38 | 0.41 | 23 | 2.07 |  |  | 71 |  |  | 15 | 10 | bioavailability [18]: 40%; concentration [22]: 794 nM; Free [14]: 14%; bioavailability [16]: 63%; bioavailability [17]: 63%
CCOC(=O)COc1ccc(Cl)cc1CNC(=O)[C@@H]1CCCN1C(=O)[C@H](N)C1CCCCC1 | 0.00045 |  |  |  |  |  |  |  |  |  |  |  | 
CCN(CC)C(=O)CN[C@@H](C(=O)N1CCC[C@H]1C(=O)NCc1ccccc1Cl)C1CCCCC1 | 0.02 |  |  |  |  |  |  |  |  |  |  |  | 

Continued, in another order:

Ki [2] [µM] | Structure (SMILES) | Concentration [1] [µM] | Concentration [3] [µM] | Ki [4] [µM] | logP [5] | concentration [6] [nM] | Ki [7] [µM] | Ki [8] [µM] | Ki [9] [µM] | Ki [11] [µM] | Free [12] [%] | bioavailability [15] [%] | further results
0.00031 | CCN(CC)C(=O)CN[C@@H](C(=O)N1CCC[C@H]1C(=O)NCc1cc(Cl)ccc1Cl)C1CCCCC1 |  |  | 27 | 2.67 | 245 | 399 | 174 | 244 | 29 |  |  | bioavailability [13]: 10%
0.0025 | N[C@@H](C(=O)N1CCC[C@H]1C(=O)NCc1cc(Cl)ccc1O)C1CCCCC1 |  |  |  |  |  |  |  |  |  |  |  | 
